{
  "source": "ChEMBL document CHEMBL5705892",
  "about": "“MK-2206, an allosteric Akt inhibitor, enhances antitumor efficacy by standard chemotherapeutic agents or molecular targeted drugs in vitro and in vivo” (Mol Cancer Ther, 2010)",
  "key": {"A2780 [1]": {"system": "A2780", "test": "Synergistic antiproliferative activity against human A2780 cells assessed as combination index at ED50 measured after 72 hrs in presence of camptothecin by celltiter-glo assay", "type": "functional", "method_in_brief": "(§1)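 Cells were seeded at 2–3 × 10³ per well in RPMI 1640 with 10% FBS. At 24 h, MK-2206 and the partner drug were added simultaneously at constant concentration ratios spanning each agent's IC₅₀, for 72 h. Growth was read as cellular ATP by CellTiter-Glo. CI was taken from median-effect plots of each agent alone and in combination (Chou–Talalay), at ED₅₀, ED₇₅ and ED₉₀.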"}, "NCI-H460 [2]": {"system": "NCI-H460", "test": "Synergistic antiproliferative activity against human NCI-H460 cells assessed as combination index at ED90 measured after 72 hrs in presence of camptothecin by celltiter-glo assay", "type": "functional"}, "MDA-MB-468": {"system": "MDA-MB-468", "test": "Antiproliferative activity against human MDA-MB-468 cells assessed as reduction in cell proliferation measured after 72 hrs by celltiter-glo assay", "type": "functional, cell-based", "conditions": "MDA-MB-468, 72 h", "method_in_brief": "(§2)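 Cells in RPMI 1640 with 10% heat-inactivated FBS at 37°C and 5% CO₂ were seeded at 2 to 3 × 10³ per well. […] Growth was read as cellular ATP by CellTiter-Glo.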"}, "[3]": {"test": "Toxicity in human HCC70 cells xenografted CB17/icr SCID mouse assessed as mortality at 120 mg/kg, po administered 3 times per week for 3 weeks starting 2 hrs post-lapatinib treatment and measured during compound dosing", "type": "organism-based", "conditions": "in vivo, 504 h", "method_in_brief": "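HCC70 cells in 50% Matrigel/PBS injected s.c. into flank of female C.B-17/ICR-scid mice; dosing began after 3 wk, groups randomized at mean tumour 0.2 cm³ (n = 5). Lapatinib 100 mg/kg p.o. in distilled water, 5 d/wk for 3 wk; MK-2206 in 30% Captisol p.o. 3×/wk for 3 wk, given 2 h after lapatinib. Body weight and physical signs monitored throughout.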"}, "[4]": {"molecular_target": "RAC-alpha serine/threonine-protein kinase (Homo sapiens) (UniProt P31749)", "sequence (P31749 whole entry)": "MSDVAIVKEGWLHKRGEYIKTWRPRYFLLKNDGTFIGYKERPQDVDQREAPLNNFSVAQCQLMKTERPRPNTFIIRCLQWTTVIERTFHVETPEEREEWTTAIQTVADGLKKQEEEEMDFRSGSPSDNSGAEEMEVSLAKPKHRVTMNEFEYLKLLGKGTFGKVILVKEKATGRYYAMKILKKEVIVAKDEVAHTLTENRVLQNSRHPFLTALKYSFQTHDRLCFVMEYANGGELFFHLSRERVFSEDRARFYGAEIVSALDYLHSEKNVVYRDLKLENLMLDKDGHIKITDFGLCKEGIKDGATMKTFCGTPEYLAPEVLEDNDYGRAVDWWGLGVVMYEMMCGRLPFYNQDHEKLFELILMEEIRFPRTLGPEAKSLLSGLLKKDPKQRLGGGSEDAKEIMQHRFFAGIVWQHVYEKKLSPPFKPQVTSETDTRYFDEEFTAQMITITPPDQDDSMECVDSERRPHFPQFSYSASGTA", "test": "Inhibition of AKT phosphorylation at S473 residue in human NCI-H661 cells at 3 umol/L measured after 4 to 24 hrs in presence of gemcitabine by MSD assay", "conditions": "time 4-24 hrs"}, "NCI-H358": {"system": "NCI-H358", "test": "Synergistic antiproliferative activity against human NCI-H358 cells assessed as combination index at ED90 measured after 72 hrs in presence of erlotinib by celltiter-glo assay", "type": "functional"}, "A2780 [5]": {"system": "A2780", "test": "Induction of apoptosis in human A2780 cells assessed as increase in caspase-3/7 activity at 0.0625 to 1 uM incubated for 24 hrs prior to addition of carboplatin and measured after 24 hrs by caspase-glo 3/7 assay", "type": "functional, cell-based", "conditions": "dose 0.0625-1 µM"}, "SK-OV-3": {"system": "SK-OV-3", "test": "Synergistic antiproliferative activity against lapatinib pretreated human SK-OV-3 cells assessed as combination index at ED50 measured after 72 hrs by celltiter-glo assay", "type": "functional"}, "HCC70 [6]": {"system": "HCC70", "test": "Induction of apoptosis in human HCC70 cells assessed as increase in caspase-3/7 activity at 3 umol/L measured after 48 hrs in presence of lapatinib by caspase-glo 3/7 assay relative to control", "type": "functional", "conditions": "dose 3 µmol/L", "method_in_brief": "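HCC70 cells were grown in RPMI 1640 with 10% heat-inactivated FBS at 37°C in 5% CO₂. They were exposed for 48 h to MK-2206 (0, 0.03, 0.3, 3 µmol/L), with or without lapatinib (0, 1, 3, 5, 10 µmol/L). Caspase-3/7 activity was read by Caspase-Glo 3/7 luminescence and expressed as fold induction over the DMSO vehicle control. The experiment was run twice, and representative data were reported.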"}, "HCC1954": {"system": "HCC1954", "test": "Synergistic antiproliferative activity against human HCC1954 cells assessed as combination index at ED75 measured after 96 hrs in presence of lapatinib by celltiter-glo assay", "type": "functional"}, "SK-BR-3": {"system": "SK-BR-3", "test": "Synergistic antiproliferative activity against lapatinib pretreated human SK-BR-3 cells assessed as combination index at ED90 measured after 72 hrs by celltiter-glo assay", "type": "functional"}, "NCI-H460 [7]": {"system": "NCI-H460", "test": "Synergistic antiproliferative activity against human NCI-H460 cells assessed as combination index at ED90 measured after 72 hrs in presence of carboplatin by celltiter-glo assay", "type": "functional"}, "A-431": {"system": "A-431", "test": "Synergistic antiproliferative activity against human A-431 cells assessed as combination index at ED50 measured after 72 hrs in presence of erlotinib by celltiter-glo assay", "type": "functional", "method_in_brief": "as §1"}, "[8]": {"molecular_target": "RAC-alpha serine/threonine-protein kinase (Homo sapiens) (UniProt P31749)", "test": "Inhibition of AKT in human A-431 cells assessed as reduction in PRAS40 phosphorylation at T246 residue at 5 umol/L measured after 5 hrs by Western blot analysis", "type": "cell-based", "conditions": "dose 5.0 µmol/L", "method_in_brief": "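Cells were lysed in Tris-HCl pH 7.5, 150 mM NaCl, 1% Triton X-100 with protease and phosphatase inhibitors. Lysates were run on SDS-PAGE, transferred to nitrocellulose and probed with phospho-specific antibodies.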"}, "[9]": {"molecular_target": "RAC-alpha serine/threonine-protein kinase (Homo sapiens) (UniProt P31749)", "test": "Inhibition of AKT in human HCC70 cells assessed as reduction in S6 phosphorylation at S240/S244 residues at 1 umol/L by Western blot analysis", "type": "cell-based", "conditions": "dose 1.0 µmol/L, time 3-24 hrs", "method_in_brief": "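HCC70 cells at ~70% confluence were exposed to 10 µmol/L lapatinib, 1 µmol/L MK-2206, or both, for 0, 3, 6, 12 or 24 h. Lysates were prepared in Triton X-100/Tris buffer (pH 7.5) with protease and phosphatase inhibitors. Immunoblots after SDS-PAGE and nitrocellulose transfer were probed for pAkt and pS6.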"}, "HCC70 [10]": {"system": "HCC70", "test": "Antitumor activity against human HCC70 cells xenografted in CB17/icr SCID mouse assessed as reduction in tumor volume at 120 mg/kg, po administered 3 times per week for 3 weeks and measured twice a week during compound dosing by caliper method", "type": "functional, organism-based", "method_in_brief": "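Female C.B-17/ICR-scid mice were given s.c. HCC70 cells in 50% Matrigel/50% PBS in the left flank. They were randomized at a mean tumor size of 0.2 cm³, n = 5 per group. Lapatinib (distilled water) was given at 100 mg/kg po, 5 d/wk for 3 wk. MK-2206 (30% Captisol) was given at 120 mg/kg po, 3×/wk, 2 h after lapatinib. Calipers twice weekly; volume = […] × 0.5.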"}, "Calu-6": {"system": "Calu-6", "test": "Antiproliferative activity against human Calu-6 cells assessed as reduction in cell proliferation measured after 72 hrs by celltiter-glo assay", "type": "functional, cell-based", "conditions": "Calu-6, 72 h", "method_in_brief": "as §2"}, "NCI-H1993": {"system": "NCI-H1993", "test": "Synergistic antiproliferative activity against human NCI-H1993 cells assessed as combination index at ED25 to ED90 measured after 72 hrs in presence of carboplatin by celltiter-glo assay", "type": "functional"}, "NCI-H460 [11]": {"system": "NCI-H460", "test": "Synergistic antiproliferative activity against human NCI-H460 cells assessed as combination index at ED75 measured after 72 hrs in presence of erlotinib by celltiter-glo assay", "type": "functional"}, "[12]": {"test": "In vivo inhibition of AKT phosphorylation at S473 residue in human NCI-H292 cells xenografted mouse at 120 mg/kg, po administered as single dose measured after 12 hrs by Western blot analysis relative to control", "type": "functional"}},
  "note": "pIC50: −log10 of the molar value. Calls of active or inactive are those of the source. No cut-off for these calls is given here.",
  "data": [
    {"molecule": "Cl.NC1(c2ccc(-c3nc4ccn5c(=O)[nH]nc5c4cc3-c3ccccc3)cc2)CCC1", "values": [
      {"measurement": "CI50", "setting": "A2780 [1]", "value": 0.56},
      {"measurement": "CI90", "setting": "NCI-H460 [2]", "value": 0.63},
      {"measurement": "pIC50", "setting": "MDA-MB-468", "value": 5.59},
      {"measurement": "Activity", "setting": "[3]", "value": "Non-Toxic"},
      {"measurement": "inhibition", "setting": "[4]", "value": "Active"},
      {"measurement": "CI90", "setting": "NCI-H358", "value": 0.08},
      {"measurement": "Activity", "setting": "A2780 [5]", "value": "inactive"},
      {"measurement": "CI50", "setting": "SK-OV-3", "value": 0.18},
      {"measurement": "fold change (FC)", "setting": "HCC70 [6]", "value": 7},
      {"measurement": "CI75", "setting": "HCC1954", "value": 0.18},
      {"measurement": "CI90", "setting": "SK-BR-3", "value": 0.18},
      {"measurement": "CI90", "setting": "NCI-H460 [7]", "value": 0.37},
      {"measurement": "CI50", "setting": "A-431", "value": 0.42},
      {"measurement": "inhibition", "setting": "[8]", "value": "Active"},
      {"measurement": "inhibition", "setting": "[9]", "value": "Dose-Dependent Effect"},
      {"measurement": "Activity", "setting": "HCC70 [10]", "value": "Active"},
      {"measurement": "pIC50", "setting": "Calu-6", "value": 4.54},
      {"measurement": "CI", "setting": "NCI-H1993", "value": 0.44},
      {"measurement": "CI75", "setting": "NCI-H460 [11]", "value": 0.23},
      {"measurement": "inhibition in vivo at 120 mg/kg", "setting": "[12]", "value": 53.1, "unit": "%"}
    ]}
  ]
}
